Assay results reported in paper PMC5966020 (Journal of medicinal chemistry, 2018).
Where two headings read alike, the source gives them in different places. Blank lines part the entries; values can stand above or below the molecule they belong to.

Key:
[1] = target: T1, human recombinant MAGL (hMAGL) (Homo sapiens, UniProt Q99685); test: human recombinant MAGL inhibition enzyme assay; format: biochemical
T1 sequence (Q99685 1-303): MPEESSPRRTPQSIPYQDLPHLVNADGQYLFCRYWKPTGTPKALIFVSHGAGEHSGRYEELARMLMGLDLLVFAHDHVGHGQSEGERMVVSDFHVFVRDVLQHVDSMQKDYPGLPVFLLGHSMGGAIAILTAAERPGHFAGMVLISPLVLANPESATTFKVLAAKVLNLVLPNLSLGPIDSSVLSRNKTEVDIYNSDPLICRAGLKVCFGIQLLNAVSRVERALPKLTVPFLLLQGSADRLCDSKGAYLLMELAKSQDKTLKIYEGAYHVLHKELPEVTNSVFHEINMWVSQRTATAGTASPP
Outline: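 Commercial MAGL inhibitor screening kit with human recombinant enzyme, run per the manufacturer's instructions. JZL195 was the positive control. IC50 from dose-response curve fitting, averaged over 3–5 runs.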

[2] = LogP by shake flask method; format: physicochemical; settings: n-octanol/water
Outline: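 n-Octanol/water liquid-liquid partition ('shake flask'), following the OECD 107 guideline. Compound quantified in each phase by LC-MS; n = 3.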

rat brain MAGL [3] = target: T2, rat brain MAGL (Rattus norvegicus, UniProt Q8R431); test: [3H]2-OG hydrolysis assay; format: biochemical; settings: for IC50: IC50, inhibition of [3H]2-OG hydrolysis, 0.5 μM [3H]2-OG; for pIC50 in [3H]2-OG assay: positive control
T2 sequence (Q8R431 1-303): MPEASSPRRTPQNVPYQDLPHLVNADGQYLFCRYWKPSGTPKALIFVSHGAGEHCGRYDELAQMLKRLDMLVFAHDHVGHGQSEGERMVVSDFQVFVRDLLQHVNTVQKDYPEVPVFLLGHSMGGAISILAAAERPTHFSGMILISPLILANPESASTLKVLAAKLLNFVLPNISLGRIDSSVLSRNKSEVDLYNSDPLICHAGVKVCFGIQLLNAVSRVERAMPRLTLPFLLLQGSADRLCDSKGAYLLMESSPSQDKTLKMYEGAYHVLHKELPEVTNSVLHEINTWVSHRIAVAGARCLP
Outline: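 Rat brain preparation, test compound and buffer (10 mM Tris-HCl, 1 mM EDTA, pH 7.4) were preincubated 0–60 min. [3H]2-OG diluted with unlabelled 2-OG was then added to 0.5 μM final, with 0.125% w/v fatty acid-free BSA. Kinetics: no preincubation, 2 min incubation. Reversibility: 60 min preincubation, then 20-fold dilution. JZL184 was the positive control. Means of 3–4 runs.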

FAAH = target: T3, FAAH (Rattus norvegicus, UniProt P97612); test: [3H]AEA hydrolysis assay; format: biochemical
T3 sequence (P97612 1-579): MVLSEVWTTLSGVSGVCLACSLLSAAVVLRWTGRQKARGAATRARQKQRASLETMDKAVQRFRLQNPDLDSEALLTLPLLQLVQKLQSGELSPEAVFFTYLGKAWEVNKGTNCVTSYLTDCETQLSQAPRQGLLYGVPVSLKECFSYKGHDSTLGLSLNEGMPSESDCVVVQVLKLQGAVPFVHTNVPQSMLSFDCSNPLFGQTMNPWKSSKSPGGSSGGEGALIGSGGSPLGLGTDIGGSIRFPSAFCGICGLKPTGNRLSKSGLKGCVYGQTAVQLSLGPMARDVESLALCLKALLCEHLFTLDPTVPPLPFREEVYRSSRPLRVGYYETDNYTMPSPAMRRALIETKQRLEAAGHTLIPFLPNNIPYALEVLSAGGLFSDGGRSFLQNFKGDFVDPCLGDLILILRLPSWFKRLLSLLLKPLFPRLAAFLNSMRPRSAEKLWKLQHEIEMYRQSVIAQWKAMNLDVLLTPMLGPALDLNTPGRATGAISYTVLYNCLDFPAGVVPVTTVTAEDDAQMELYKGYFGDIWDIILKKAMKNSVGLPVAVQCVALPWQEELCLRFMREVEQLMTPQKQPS

CB1 = CB1 (Homo sapiens, UniProt P21554); test: CB1 receptor agonist and antagonist assays; format: cell-based; settings: up to 30 μM concentration
Outline: (§1)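 Run by the NIMH Psychoactive Drug Screening Program to its published protocols, in agonist and antagonist formats. CP55940 was the agonist control at both receptors. Rimonabant was the CB1 antagonist control and SR144528 the CB2 antagonist control. Dose-response curves were generated, averaged over 3–5 runs.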

CB2 = CB2 (Homo sapiens, UniProt P34972); test: CB2 receptor agonist and antagonist assays; format: cell-based; settings: up to 30 μM concentration
Outline: as §1

ABHD6 = target: T4, ABHD6 (Mus musculus, UniProt Q8R2Y0); test: activity based protein profiling; format: biochemical; settings: up to 10 μM concentration
T4 sequence (Q8R2Y0 1-336): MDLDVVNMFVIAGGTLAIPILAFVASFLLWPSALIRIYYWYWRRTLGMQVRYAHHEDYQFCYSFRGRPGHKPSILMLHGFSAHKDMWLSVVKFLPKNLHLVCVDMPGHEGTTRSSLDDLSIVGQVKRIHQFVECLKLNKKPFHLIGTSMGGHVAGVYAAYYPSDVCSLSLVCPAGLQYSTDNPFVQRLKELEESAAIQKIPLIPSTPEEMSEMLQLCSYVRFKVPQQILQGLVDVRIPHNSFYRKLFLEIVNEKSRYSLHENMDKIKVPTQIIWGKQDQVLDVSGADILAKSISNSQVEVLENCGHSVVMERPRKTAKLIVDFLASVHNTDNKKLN
Outline: (§2)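 Mouse brain membrane proteome (1 mg/mL) preincubated with DMSO or test compound (1 and 10 μM) for 30 min at 37 °C. FP-rhodamine (1 μM final) was then added for 1–180 min at room temperature. Samples were separated by SDS-PAGE and read by in-gel fluorescence. Band intensity is given relative to DMSO (100%). MJN110 was the positive control; 3 runs.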

ABHD12 = target: T5, ABHD12 (Mus musculus, UniProt Q99LR1); test: activity based protein profiling; format: biochemical; settings: up to 10 μM concentration
T5 sequence (Q99LR1 1-398): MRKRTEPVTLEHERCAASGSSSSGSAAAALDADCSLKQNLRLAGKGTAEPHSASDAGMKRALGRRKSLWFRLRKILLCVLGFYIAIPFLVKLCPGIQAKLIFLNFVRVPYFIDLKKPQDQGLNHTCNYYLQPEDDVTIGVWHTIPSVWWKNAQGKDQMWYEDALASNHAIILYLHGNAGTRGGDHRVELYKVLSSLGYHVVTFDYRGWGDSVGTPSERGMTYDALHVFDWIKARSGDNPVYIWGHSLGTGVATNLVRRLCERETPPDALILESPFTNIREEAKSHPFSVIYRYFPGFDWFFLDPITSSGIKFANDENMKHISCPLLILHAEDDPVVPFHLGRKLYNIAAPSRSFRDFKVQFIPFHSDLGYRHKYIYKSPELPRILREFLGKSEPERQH
Outline: as §2

brain = test: PET brain uptake of 19; settings: in vivo
rat brain MAGL [4] = target: T2, rat brain MAGL; settings: read-out: IC50, inhibition of [3H]2-OG hydrolysis, cited from earlier work

Sequence of CB2 (P34972 whole entry, species assumed): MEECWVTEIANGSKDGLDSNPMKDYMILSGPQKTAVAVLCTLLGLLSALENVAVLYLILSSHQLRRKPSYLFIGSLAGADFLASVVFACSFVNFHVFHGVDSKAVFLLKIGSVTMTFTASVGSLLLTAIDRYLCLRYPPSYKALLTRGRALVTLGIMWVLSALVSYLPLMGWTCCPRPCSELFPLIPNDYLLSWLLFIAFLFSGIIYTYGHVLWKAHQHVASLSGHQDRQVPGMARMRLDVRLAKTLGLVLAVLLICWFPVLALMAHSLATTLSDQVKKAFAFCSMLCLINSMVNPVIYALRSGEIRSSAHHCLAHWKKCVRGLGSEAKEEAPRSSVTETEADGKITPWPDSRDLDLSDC
Sequence of CB1 (P21554 whole entry, species assumed): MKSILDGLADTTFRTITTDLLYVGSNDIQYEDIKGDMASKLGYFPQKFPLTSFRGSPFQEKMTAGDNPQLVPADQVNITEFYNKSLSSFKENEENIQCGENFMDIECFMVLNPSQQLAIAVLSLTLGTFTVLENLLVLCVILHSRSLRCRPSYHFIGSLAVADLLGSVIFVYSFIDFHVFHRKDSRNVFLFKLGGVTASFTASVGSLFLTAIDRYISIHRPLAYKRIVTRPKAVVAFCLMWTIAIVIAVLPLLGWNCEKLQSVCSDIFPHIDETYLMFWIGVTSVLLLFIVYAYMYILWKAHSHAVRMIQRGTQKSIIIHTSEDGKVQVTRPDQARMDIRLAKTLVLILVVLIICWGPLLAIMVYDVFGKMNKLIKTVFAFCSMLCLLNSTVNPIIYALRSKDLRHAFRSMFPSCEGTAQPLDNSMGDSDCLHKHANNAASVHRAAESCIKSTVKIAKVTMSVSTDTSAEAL

SMILES: O=C(OC(C(F)(F)F)C(F)(F)F)N1CC(c2nc(-c3ccc(F)cc3)no2)C1 [Compound 8, 1,1,1,3,3,3-hexafluoropropan-2-yl 3-(3-(4-fluorophenyl)-1,2,4-oxadiazol-5-yl)azetidine-1-carboxylate]
- IC50 [1]: 13.4 nM
- logP [2]: 1.45 ± 0.01

- logP [2]: 1.42 ± 0.11
SMILES: O=C(OC(C(F)(F)F)C(F)(F)F)N1CC(c2nc(-c3cccc(F)c3)no2)C1 [Compound 9, 1,1,1,3,3,3-hexafluoropropan-2-yl 3-(3-(3-fluorophenyl)-1,2,4-oxadiazol-5-yl)azetidine-1-carboxylate]

- Ki (rat brain MAGL [3]): 1.03 nM
- time-dependency of inhibition (rat brain MAGL [3]; 0.2, 0.6 and 1 nM inhibitor): time-dependent inhibition
- IC50 (rat brain MAGL [3]; 60 min of pre-incubation): 0.68 nM
- IC50 (rat brain MAGL [3]; without pre-incubation): 3.9 nM
- binding mechanism (rat brain MAGL [3]; dilution experiments and ABPP time course): irreversible binding mechanism
- IC50 [1]: 12.7 nM
- selectivity towards MAGL over FAAH (FAAH): 30–50 fold
- interaction with CB1 (CB1): No significant interactions
- interaction with CB2 (CB2): No significant interactions
- interaction with ABHD6 (ABHD6): No significant interactions
- interaction with ABHD12 (ABHD12): No significant interactions
- logP [2]: 1.23 ± 0.1
SMILES: COc1ccc(-c2noc(C3CN(C(=O)OC(C(F)(F)F)C(F)(F)F)C3)n2)cc1 [Compound 10, 1,1,1,3,3,3-hexafluoropropan-2-yl 3-(3-(4-methoxyphenyl)-1,2,4-oxadiazol-5-yl)azetidine-1-carboxylate]

- logP [2]: 1.17 ± 0.14
SMILES: COc1cccc(-c2noc(C3CN(C(=O)OC(C(F)(F)F)C(F)(F)F)C3)n2)c1 [Compound 11, 1,1,1,3,3,3-hexafluoropropan-2-yl 3-(3-(3-methoxyphenyl)-1,2,4-oxadiazol-5-yl)azetidine-1-carboxylate]

SMILES: O=C(OC(C(F)(F)F)C(F)(F)F)N1CC(c2nc(-c3ccc(F)cc3)no2)C1 [Compound 19, ^11C-carbonyl labeled 1,1,1,3,3,3-hexafluoropropan-2-yl 3-(3-(4-fluorophenyl)-1,2,4-oxadiazol-5-yl)azetidine-1-carboxylate]
- peak SUV in brain (brain): ca. 1.4 SUV

SMILES: O=C(Oc1ccc([N+](=O)[O-])cc1)N1CCC(C(O)(c2ccc3c(c2)OCO3)c2ccc3c(c2)OCO3)CC1 [JZL184]
- pIC50 in [3H]2-OG assay (rat brain MAGL [3]; 60 min preincubation): 8.24±0.02
- pIC50 in [3H]2-OG assay (rat brain MAGL [3]; without preincubation): 6.46±0.04
- IC50 (rat brain MAGL [4]; preincubation 0 min): 350 nM
- IC50 (rat brain MAGL [4]; preincubation 30 min): 12 nM
- IC50 (rat brain MAGL [4]; preincubation 60 min): 5.8 nM

SMILES: O=C(Oc1ccc([N+](=O)[O-])cc1)N1CCN(Cc2cccc(Oc3ccccc3)c2)CC1 [JZL195, reference compound]
- block of human recombinant MAGL hydrolysis ([1]; 4.4 μM, positive control): completely blocked
